Measured values reported in paper PMC3179183 (Bioorganic & medicinal chemistry letters, 2010).
Read-outs that look alike come from different tables or passages of the source.

Columns and labels:
M5 [1] = target: T1, M5 (Homo sapiens, UniProt P08912); experiment: M5 PAM activity, mobilization of intracellular calcium in M5 CHO cells; assay type: cell-based
T1 sequence (P08912 1-532): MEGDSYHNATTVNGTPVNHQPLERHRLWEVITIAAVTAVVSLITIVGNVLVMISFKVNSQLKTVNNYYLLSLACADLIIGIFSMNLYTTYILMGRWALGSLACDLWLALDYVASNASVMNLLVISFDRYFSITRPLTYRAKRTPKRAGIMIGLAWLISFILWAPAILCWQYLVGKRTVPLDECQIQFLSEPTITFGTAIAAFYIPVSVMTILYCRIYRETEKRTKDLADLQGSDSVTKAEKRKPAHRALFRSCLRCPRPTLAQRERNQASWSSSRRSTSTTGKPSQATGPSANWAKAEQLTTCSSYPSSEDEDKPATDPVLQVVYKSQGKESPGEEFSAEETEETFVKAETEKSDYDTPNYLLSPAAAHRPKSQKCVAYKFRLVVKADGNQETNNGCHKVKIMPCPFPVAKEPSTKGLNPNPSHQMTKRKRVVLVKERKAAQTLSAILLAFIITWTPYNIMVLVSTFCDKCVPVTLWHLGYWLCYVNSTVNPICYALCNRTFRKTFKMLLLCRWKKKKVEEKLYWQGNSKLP

[2] = in words; cited from earlier work
M2 [3] = target: T2, M2 (Homo sapiens, UniProt P08172); details: read-out: M2 EC50, cited from earlier work
T2 sequence (P08172 1-466): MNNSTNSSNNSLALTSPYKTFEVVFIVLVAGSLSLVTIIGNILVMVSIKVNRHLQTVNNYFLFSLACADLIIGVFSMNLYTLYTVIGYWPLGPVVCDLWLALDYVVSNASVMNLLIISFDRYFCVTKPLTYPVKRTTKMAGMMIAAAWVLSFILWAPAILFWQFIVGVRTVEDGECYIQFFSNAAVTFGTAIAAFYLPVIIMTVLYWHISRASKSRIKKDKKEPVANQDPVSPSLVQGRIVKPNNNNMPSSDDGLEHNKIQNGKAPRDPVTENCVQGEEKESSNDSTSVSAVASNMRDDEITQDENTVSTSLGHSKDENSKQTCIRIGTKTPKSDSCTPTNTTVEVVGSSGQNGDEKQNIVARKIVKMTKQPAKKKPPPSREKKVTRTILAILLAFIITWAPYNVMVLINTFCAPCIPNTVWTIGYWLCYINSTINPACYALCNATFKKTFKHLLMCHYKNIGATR

[4] = cited from earlier work
M4 [5] = target: T3, M4 (Homo sapiens, UniProt P08173); details: read-out: M4 EC50, cited from earlier work
T3 sequence (P08173 1-479): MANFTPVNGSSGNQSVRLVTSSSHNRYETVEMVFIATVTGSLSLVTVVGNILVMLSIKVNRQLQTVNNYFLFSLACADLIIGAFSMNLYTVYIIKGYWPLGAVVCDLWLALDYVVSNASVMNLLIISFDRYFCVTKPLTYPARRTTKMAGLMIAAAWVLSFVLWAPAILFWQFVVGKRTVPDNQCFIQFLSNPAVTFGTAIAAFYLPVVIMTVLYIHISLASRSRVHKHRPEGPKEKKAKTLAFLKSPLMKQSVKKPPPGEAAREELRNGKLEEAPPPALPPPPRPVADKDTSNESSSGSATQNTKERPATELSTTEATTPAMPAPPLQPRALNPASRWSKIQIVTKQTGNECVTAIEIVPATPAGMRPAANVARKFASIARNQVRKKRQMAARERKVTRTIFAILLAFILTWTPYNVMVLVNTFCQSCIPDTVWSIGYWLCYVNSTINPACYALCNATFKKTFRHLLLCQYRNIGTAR

M3 [6] = target: T4, M3 (Homo sapiens, UniProt P20309); details: read-out: M3 EC50, cited from earlier work
M1 [7] = target: T5, M1 (Homo sapiens, UniProt P11229); details: read-out: M1 EC50, cited from earlier work
T5 sequence (P11229 1-460): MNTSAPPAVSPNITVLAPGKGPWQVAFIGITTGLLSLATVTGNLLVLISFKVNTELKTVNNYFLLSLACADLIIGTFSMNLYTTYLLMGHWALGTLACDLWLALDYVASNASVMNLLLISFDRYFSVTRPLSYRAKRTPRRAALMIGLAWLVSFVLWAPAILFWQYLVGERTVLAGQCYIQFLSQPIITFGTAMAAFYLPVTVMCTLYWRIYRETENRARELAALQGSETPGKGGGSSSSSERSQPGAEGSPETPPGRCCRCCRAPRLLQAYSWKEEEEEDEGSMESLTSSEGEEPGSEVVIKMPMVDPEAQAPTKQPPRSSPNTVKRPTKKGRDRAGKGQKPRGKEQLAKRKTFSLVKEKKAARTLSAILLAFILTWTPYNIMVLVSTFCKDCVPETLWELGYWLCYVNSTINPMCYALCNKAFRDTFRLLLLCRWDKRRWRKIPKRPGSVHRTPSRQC

M5 [8] = target: T1, M5; assay type: cell-based; details: single point 10 µM, M5-CHO cells
[9] = Ancillary pharmacology panel; assay type: binding
M5 [10] = target: T1, M5; experiment: Human M5 ACh fold-shift assay at 30 µM; assay type: cell-based
M3 [11] = target: T4, M3; experiment: 30 µM fold-shift selectivity assay, M3; assay type: cell-based
In short: (§1)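 Intracellular calcium mobilization in CHO cells expressing the receptor. Test compound at a fixed 30 µM, read as the fold-shift of the acetylcholine concentration-response. Data are means from at least three independent determinations.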

M1 [12] = target: T5, M1; experiment: 30 µM fold-shift selectivity assay, M1; assay type: cell-based
In short: as §1

M4 [13] = target: T3, M4; experiment: 30 µM fold-shift selectivity assay, M4; assay type: cell-based
In short: (§2)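 Intracellular calcium mobilization in CHO cells expressing the receptor co-transfected with Gqi5 to couple it to calcium signalling. Test compound at a fixed 30 µM, read as the fold-shift of the acetylcholine concentration-response. Data are means from at least three independent determinations.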

M2 [14] = target: T2, M2; experiment: 30 µM fold-shift selectivity assay, M2; assay type: cell-based
In short: as §2

NET = NET (Homo sapiens, UniProt P23975); experiment: Ancillary pharmacology panel, NET; assay type: binding; details: same assay panel; significant = >50% inhibition at 10 µM
H1 = H1 (Homo sapiens, UniProt P35367); experiment: Ancillary pharmacology panel, H1; assay type: binding; details: same assay panel; significant = >50% inhibition at 10 µM
M5 [15] = target: T1, M5; details: read-out: M5 EC50; vs. M2–M5; cited from earlier work

T4 sequence (P20309 whole entry): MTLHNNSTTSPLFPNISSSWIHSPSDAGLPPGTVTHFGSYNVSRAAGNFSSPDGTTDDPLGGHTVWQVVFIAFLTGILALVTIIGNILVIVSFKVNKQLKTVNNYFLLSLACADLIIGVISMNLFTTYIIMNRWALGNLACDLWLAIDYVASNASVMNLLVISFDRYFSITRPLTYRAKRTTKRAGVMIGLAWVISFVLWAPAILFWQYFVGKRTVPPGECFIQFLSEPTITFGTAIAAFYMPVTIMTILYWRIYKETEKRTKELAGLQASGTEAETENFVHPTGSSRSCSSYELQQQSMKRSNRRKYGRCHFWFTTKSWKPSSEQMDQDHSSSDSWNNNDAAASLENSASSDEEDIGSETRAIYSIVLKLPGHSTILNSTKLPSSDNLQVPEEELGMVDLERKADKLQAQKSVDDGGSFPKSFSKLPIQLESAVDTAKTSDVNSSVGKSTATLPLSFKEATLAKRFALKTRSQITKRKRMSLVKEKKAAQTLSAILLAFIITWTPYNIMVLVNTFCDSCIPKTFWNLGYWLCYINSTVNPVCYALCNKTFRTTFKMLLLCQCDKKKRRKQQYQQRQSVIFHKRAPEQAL
Sequence of NET (P23975 whole entry): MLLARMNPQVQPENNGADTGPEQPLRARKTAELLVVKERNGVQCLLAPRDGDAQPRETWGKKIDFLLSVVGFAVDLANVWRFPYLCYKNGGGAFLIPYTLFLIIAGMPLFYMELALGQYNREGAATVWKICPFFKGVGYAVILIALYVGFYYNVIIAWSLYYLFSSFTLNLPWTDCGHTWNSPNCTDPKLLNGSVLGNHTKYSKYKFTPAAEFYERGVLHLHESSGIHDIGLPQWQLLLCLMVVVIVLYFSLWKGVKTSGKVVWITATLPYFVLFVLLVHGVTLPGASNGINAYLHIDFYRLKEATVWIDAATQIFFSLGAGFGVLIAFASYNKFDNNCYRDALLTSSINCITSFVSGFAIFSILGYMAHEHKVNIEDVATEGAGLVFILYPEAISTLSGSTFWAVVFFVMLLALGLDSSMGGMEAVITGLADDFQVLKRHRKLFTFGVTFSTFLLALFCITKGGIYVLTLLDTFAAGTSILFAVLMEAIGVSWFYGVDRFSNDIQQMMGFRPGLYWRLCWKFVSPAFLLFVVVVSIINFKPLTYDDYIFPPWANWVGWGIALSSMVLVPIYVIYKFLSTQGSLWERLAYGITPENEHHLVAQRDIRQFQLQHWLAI
Sequence of H1 (P35367 whole entry): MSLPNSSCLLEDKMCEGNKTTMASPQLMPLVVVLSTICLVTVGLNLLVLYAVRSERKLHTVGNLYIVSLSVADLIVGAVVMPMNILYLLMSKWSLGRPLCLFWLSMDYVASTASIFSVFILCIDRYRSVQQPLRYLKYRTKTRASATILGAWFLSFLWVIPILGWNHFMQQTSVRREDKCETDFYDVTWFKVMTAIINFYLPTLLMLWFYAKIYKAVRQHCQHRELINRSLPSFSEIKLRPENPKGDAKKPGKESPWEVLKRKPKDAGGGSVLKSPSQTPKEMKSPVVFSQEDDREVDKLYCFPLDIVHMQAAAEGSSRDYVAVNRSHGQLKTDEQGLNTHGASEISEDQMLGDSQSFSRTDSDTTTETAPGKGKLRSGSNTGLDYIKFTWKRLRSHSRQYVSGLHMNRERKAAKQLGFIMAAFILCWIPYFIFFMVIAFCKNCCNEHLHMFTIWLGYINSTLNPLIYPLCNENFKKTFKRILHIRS

O=C1C(=O)N(Cc2ccc(-c3cccnc3)cn2)c2ccc(OC(F)(F)F)cc21 [21b]
M5 PAM activity (in words) (M5 [1]): devoid of M5 PAM activity

O=C1C(=O)N(Cc2ccc(-c3ccccc3)cc2)c2ccc(OC(F)(F)F)cc21 [compound 4]
solubility [2]: limited solubility | EC50 (M2 [3]; vs. M1–M4): > 30 µM | logP [4]: > 4.5 | EC50 (M4 [5]; vs. M1–M4): > 30 µM | EC50 (M3 [6]; vs. M1–M4): > 30 µM | EC50 (M1 [7]; vs. M1–M4): > 30 µM

CC1CCCN(COc2ccc3c(c2)C(=O)C(=O)N3Cc2ccc(-c3ccccc3)cc2)C1 (centres unmarked) [10ee]
ability to potentiate an EC20 of ACh (M5 [8]): did decrease the ACh EC20

O=C1C(=O)N(Cc2c(F)cc(-c3ccccc3)cc2F)c2ccc(OC(F)(F)F)cc21 [compound 12]
M5 PAM activity (in words) (M5 [1]): loss in both potency and efficacy

O=C1C(=O)N(Cc2ccc3c(c2)OCO3)c2ccc(OC(F)(F)F)cc21 [compound 13]
M5 PAM activity (in words) (M5 [1]): highly efficacious M5 PAM of comparable potency to 4

O=C1C(=O)N(Cc2ccc(Oc3ccccc3)cc2)c2ccc(OC(F)(F)F)cc21 [compound 5]
solubility [2]: limited solubility | EC50 (M2 [3]; vs. M1–M4): > 30 µM | logP [4]: > 4.5 | EC50 (M4 [5]; vs. M1–M4): > 30 µM | EC50 (M3 [6]; vs. M1–M4): > 30 µM | number of targets with significant activity (>50% inhibition at 10 µM) ([9]; of 68 targets, 10 µM): 32 targets | EC50 (M1 [7]; vs. M1–M4): > 30 µM

O=C1C(=O)N(Cc2ccc(-c3ccccc3)nc2)c2ccc(OC(F)(F)F)cc21 [22a]
allosteric agonism (M5 [10]): ~ 20% | effect on M3, fold-shift selectivity (M3 [11]): neither 22a nor 27b showed any significant effect | effect on M1, fold-shift selectivity (M1 [12]): neither 22a nor 27b showed any significant effect | effect on M4, fold-shift selectivity (M4 [13]): neither 22a nor 27b showed any significant effect | effect on M2, fold-shift selectivity (M2 [14]): neither 22a nor 27b showed any significant effect

O=C1C(=O)N(Cc2ccc(Oc3cccc(F)n3)cc2)c2ccc(OC(F)(F)F)cc21 [27b]
activity at NET (NET): significant activity | effect on M3, fold-shift selectivity (M3 [11]): neither 22a nor 27b showed any significant effect | effect on M1, fold-shift selectivity (M1 [12]): neither 22a nor 27b showed any significant effect | effect on M4, fold-shift selectivity (M4 [13]): neither 22a nor 27b showed any significant effect | number of targets with modest activities ([9]; of the 68 targets): 11 targets | activity at H1 (H1): significant activity | effect on M2, fold-shift selectivity (M2 [14]): neither 22a nor 27b showed any significant effect

O=C1C(=O)N(Cc2ccc(-c3ccncc3)cn2)c2ccc(OC(F)(F)F)cc21 [21c]
M5 PAM activity (in words) (M5 [1]): devoid of M5 PAM activity

Cn1cc(-c2ccc(CN3C(=O)C(=O)c4ccccc43)c(F)c2)cn1 [compound 2]
EC50 (M2 [3]; vs. M2–M5): > 30 µM | EC50 (M4 [5]; vs. M2–M5): > 30 µM | EC50 (M3 [6]; vs. M2–M5): > 30 µM | EC50 (M1 [7]; PAM): 0.83 µM | EC50 (M5 [15]): > 30 µM

O=C1C(=O)N(Cc2ccc(-c3ccccc3)cc2F)c2ccc(OC(F)(F)F)cc21 [compound 11]
M5 PAM activity (in words) (M5 [1]): loss in both potency and efficacy

CN(C)CCOc1ccc2c(c1)C(=O)C(=O)N2Cc1ccc(-c2ccccc2)cc1 [10gg]
ability to potentiate an EC20 of ACh (M5 [8]): did decrease the ACh EC20

O=C1C(=O)N(Cc2ccc(-c3ccccc3)cc2)c2ccc(OCCN3CCCC3)cc21 [10kk]
ability to potentiate an EC20 of ACh (M5 [8]): did decrease the ACh EC20
